Bioassay records (PubChem BioAssay)
STEP block: STEP phosphatase inhibitors, primary screen, biochemical, fluorescence intensity, uHTS; Tyrosine-protein phosphatase non-receptor type 5 (Homo sapiens), P54829; recombinant STEP, OMFP fluorogenic substrate; inhibition, % at 20 µM; 0.25% of 360,000 active; AID 588621, 2011;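 active = inhibition at 20 µM, scaled per plate between control wells, above about 37%, limit read from the data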;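 note: 0% = DMSO with enzyme and substrate and 100% = substrate only without enzyme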
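Assay system: isolated STEP enzyme / Timing: 20 min at room temperature, dark / Doses: 20 µM, 1% DMSO / Technique: fluorescence intensity, excitation 480 nm, emission 540 nm / Reagent: fluorogenic phosphatase substrate OMFP at 25 µM final / Measure: percent inhibition scaled to no-enzyme and uninhibited-enzyme controls, plate-pattern corrected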
LMPTP block: LMPTP phosphatase inhibitors, primary screen, biochemical, fluorescence intensity, uHTS | Low molecular weight phosphotyrosine protein phosphatase (Homo sapiens), P24666 | inhibition, % at 20 µM | 0.22% of 360,000 active | AID 651560, 2012 | recombinant LMPTP-A, OMFP fluorogenic substrate;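 active = compounds that cut the enzyme signal by at least half of the control window in the single-dose screen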;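 note: plate controls were DMSO wells with enzyme plus substrate for no effect and substrate without enzyme for full effect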
Target sequence (P24666 whole entry, looked up): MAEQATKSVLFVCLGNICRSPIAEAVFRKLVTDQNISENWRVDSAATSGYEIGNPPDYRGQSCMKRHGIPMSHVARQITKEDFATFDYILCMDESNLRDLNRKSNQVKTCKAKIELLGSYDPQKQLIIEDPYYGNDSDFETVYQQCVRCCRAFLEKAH
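Assay system: LMPTP-A phosphatase enzyme | Input: 0.625 nM enzyme | Also added: Fluorogenic phosphatase substrate OMFP at 400 µM final | Compound dosing: One test concentration per compound, 20 µM, with 3% DMSO overall | Schedule: 50 min enzyme reaction at room temperature, protected from light | Signal: Fluorescence intensity | Benchmarks: no-enzyme and uninhibited controls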
Scp1 inh: Scp-1 phosphatase inhibitors, primary screen, biochemical, colorimetric, uHTS | Carboxy-terminal domain RNA polymerase II polypeptide A small phosphatase 1 (Homo … | Recombinant Scp1, phosphopeptide, malachite green phosphate absorbance | inhibition, % at 20 µM | 0.88% of 340,000 active | AID 493091, 2011;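 active = inhibition above about 50% at 20 µM, limit read from the data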;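 note: plate controls were DMSO wells with enzyme for no effect and wells lacking enzyme for full effect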
Target sequence (Q9GZU7 76-261 limits assumed): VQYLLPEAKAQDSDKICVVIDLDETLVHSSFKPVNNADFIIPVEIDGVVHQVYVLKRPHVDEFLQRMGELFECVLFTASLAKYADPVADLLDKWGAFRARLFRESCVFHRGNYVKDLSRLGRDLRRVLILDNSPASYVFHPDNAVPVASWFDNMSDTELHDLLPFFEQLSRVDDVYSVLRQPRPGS
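Incubation: 45 min enzyme reaction at room temperature / System: truncated SCP-1 phosphatase (76-261aa) / Reagent: Phospho 17-mer peptide substrate / Buffer or medium: Acidic Tris acetate buffer with magnesium and detergent / Signal: absorbance at 630 nm / Doses: one concentration, 20 µM, with 1.0% DMSO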
Pemphigus Ab inh: inhibitors of pemphigus antibody binding to DSG3, primary screen, biochemical, bead-based, flow cytometry, scFv-GFP | 0.48% of 310,000 active | Desmoglein-3 (Homo sapiens), P32926 | binding (percent of control), % at 10 µM | DSG3-coupled beads, scFv-anti-DSG3-GFP binding; active compounds read low | AID 588358, 2011;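 active = binding more than 3 SD below its plate's average and above zero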;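 note: hits lower antibody fragment binding to DSG3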
SUMO1 PPI mod: modulators of SUMO1 protein-protein interactions, primary screen, biochemical, uHTS; Small ubiquitin-related modifier 1 (Homo sapiens), P63165; SUMO1 binding to a labelled peptide, TR-FRET, 1 h; inhibition, % at 20 µM; 0.33% of 360,000 active; in the data active = inhibition above about 37%
Target sequence (P63165 whole entry, looked up): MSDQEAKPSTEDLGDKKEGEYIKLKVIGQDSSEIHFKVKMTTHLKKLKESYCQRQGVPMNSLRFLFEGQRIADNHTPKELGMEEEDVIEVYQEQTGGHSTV
Scp-1 conf: Scp-1 phosphatase inhibitors, retest, confirmation, biochemical, colorimetric, single concentration; shares compounds with Scp1 inh; recombinant SCP-1 catalytic domain, phosphate release, malachite green absorbance; inhibition, % at 20 µM; 61% of 2,500 active; AID 540281, 2011;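 note: plate controls were DMSO with enzyme for no effect and buffer wells lacking enzyme for full effect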
MG interference: colorimetric readout interference by compounds, confirmation, artefact control for Scp-1 inhibitor project, biochemical, single concentration; shares compounds with Scp1 inh; Colorimetric interference counterscreen, malachite green absorbance 630 nm; apparent inhibition (interference), % at 20 µM; 2,500 tested, under 10 active; AID 540313, 2011;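 note: compounds added after enzyme reaction finished so only phosphate colour detection is probed; plate controls were DMSO wells with completed Scp-1 reaction for no effect and substrate wells lacking enzyme for full effect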
Scp-1 Tm shift: Scp-1 binding by thermal shift, confirmation, orthogonal assay for Scp-1 inhibitor project, biophysical, differential scanning fluorimetry; shares compounds with Scp1 inh; Recombinant SCP1, Sypro Orange thermal shift Tm; thermal shift relative to vanadate control, % at 40 µM; 25% of 1,500 active; AID 540329, 2011;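 active = substances whose mean melting-temperature shift, as a percentage of the reference inhibitor's shift, reaches about 5.3%, limit read from the data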;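 note: 0% = Tm of DMSO wells and 100% = Tm with sodium orthovanadate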
The depositor's hits bear a star; ? = inconclusive; nt = no result shown. Sampled rows, rich in hits. Any-hit rate of the full collection: about 1.7%.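 Rule for the calls, unless noted: active = inhibition of at least 30% at 20 µM; inactive = the rest.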

SMILES | STEP block | LMPTP block | Scp1 inh | Pemphigus Ab inh | SUMO1 PPI mod | Scp-1 conf | MG interference | Scp-1 Tm shift
COc1ccc(C2=CC3=C(Br)C(=O)C(C)(OC(=O)c4ccco4)C(=O)C3=CO2)cc1 (stereo not given) | 0 | 2 | 21 | 88 | 32 | nt | nt | nt
Cc1cc(C(F)F)n2nc(C(=O)Nc3sc4c(c3C(N)=O)CCC4)nc2n1 | 4 | 12 | 61* | 110 | 10 | 55* | -12 | 4
O=C(CN1C(=O)NC2(CCCCC2)C1=O)Nc1ccc(F)cc1 | -4 | -1 | -4 | 100 | -1 | nt | nt | nt
CSc1ccc(C(O)c2ncc(-c3ccccc3Cl)[nH]2)cc1 (stereo not given) | -4 | -1 | nt | nt | 6 | nt | nt | nt
O=C(c1nc[nH]c1C(=O)N1CCN(c2ccccc2)CC1)N1CCN(c2ccccc2)CC1 | 2 | -1 | -2 | 102 | 5 | nt | nt | nt
N#Cc1ccccc1S(=O)(=O)N1CCN(C(=O)CCNS(=O)(=O)c2ccc(Cl)cc2)CC1 | 0 | -2 | 0 | ? | -1 | nt | nt | nt
O=C(c1cc2nc(-c3ccc(F)cc3)cc(C(F)(F)F)n2n1)N1CCOCC1 | -2 | -3 | 53* | nt | -3 | -14 | -9 | nt
COc1ccc(O)c(/C=N/NC(=O)c2c(C)nnn2-c2nonc2N)c1 | 68* | 16 | 100* | 101 | -5 | 86* | -9 | -12
Cc1ccc[n+](CC(=O)Nc2ccc(Cl)c([N+](=O)[O-])c2)c1 | -1 | -1 | 84* | 104 | -17 | -1 | -5 | nt
CCOC(=O)CN1C(=O)N[C@@H](c2cccs2)C(C(=O)OC)=C1C | 3 | -1 | 58* | 104 | 1 | -6 | -9 | nt
COc1ccccc1NC(=O)N1CCC(NC(=O)C(Cc2ccccc2F)NC(C)=O)CC1 (stereo not given) | 0 | 0 | -15 | 113 | 4 | nt | nt | nt
O=C(O)c1ccc(CSc2n[nH]c(-c3ccco3)n2)cc1 | 13 | -1 | 52* | 105 | 23 | 32* | -15 | -2
O=C(Nc1nccs1)c1cc(-c2ccco2)nc2ccccc12 | -2 | 21 | 50* | 93 | 1 | 60* | -10 | 8.6*
CN1C[C@@H]2[C@@H]3C(=O)N(C)C(=O)[C@@H]3[C@](Cc3ccccc3)(C1=O)N2C(=O)c1ccccc1 | 0 | -2 | 0 | 101 | 0 | nt | nt | nt
O=C(CSc1nc(O)cc(=O)[nH]1)C1CC1 | -5 | -1 | 53* | 100 | 1 | -12 | -17 | nt
C=C(C)C(=O)N1CC2(CC(c3cccc(NC(=O)/C=C\C=C/C)c3)=NO2)C[C@H]1C(N)=O (stereo not given in full) | 4 | -3 | 52* | 78 | 23 | 55* | -13 | -11
Cn1c(SCC(=O)Nc2ncc(C(F)(F)F)cc2Cl)nnc1-c1ccc(Cl)cc1 | 0 | -3 | 62* | 110 | 1 | 19 | 2 | nt
CCN(C(=O)CSc1nc2ccc(OC)cc2[nH]1)c1c(N)n(Cc2ccccc2)c(=O)[nH]c1=O | 1 | 0 | -6 | 109 | 2 | nt | nt | nt
CCn1c(CSc2ncccn2)nnc1SCC(=O)N1CCc2ccccc21 | 1 | -1 | -4 | 100 | 1 | nt | nt | nt
O=C1NC(=Nc2ccccc2)S/C1=C/c1cccs1 | 6 | 24 | 76* | 90 | -11 | 59* | -13 | 3
Cc1cc(C)c(S(C)(=O)=O)c(Oc2ccc(C(C)(C)C)cc2)n1 | 1 | 1 | 1 | 105 | 0 | nt | nt | nt
Cc1onc(-c2ccccc2Cl)c1C(=O)NCc1nnnn1-c1ccc(F)c(F)c1 | 2 | 2 | nt | 99 | 3 | nt | nt | nt
O=C(O)CCn1cc(/C=C2\NC(=S)N(c3ccccc3)C2=O)c(-c2ccc(Br)cc2)n1 | -4 | 0 | 48 | 95 | 5 | nt | nt | nt
CCc1ccccc1NC(=O)CNC(=O)CCc1nc2sc3c(c2c(=O)[nH]1)CCCC3 | 7 | 10 | 70* | 105 | 9 | 66* | -18 | -3
Cc1ccc(OCC(=O)Nc2nnc(S(=O)(=O)N3CCCCC3)s2)cc1 | 3 | 31 | 71* | 79 | 43* | 57* | -20 | 5.7*
SMILES | STEP block | LMPTP block | Scp1 inh | Pemphigus Ab inh | SUMO1 PPI mod | Scp-1 conf | MG interference | Scp-1 Tm shift
CC1=C(C(=O)Nc2ccc(CC(=O)NCc3ccccc3C)cc2)SCCO1 | 2 | 0 | -6 | 98 | 4 | nt | nt | nt
CC1(CC(=O)N/N=C/c2cc([N+](=O)[O-])c(O)cc2O)OCCO1 | 14 | 69* | 69* | 98 | -14 | 64* | -4 | 6.1*
COc1ccc(NC(=O)CS(=O)CC(=O)Nc2cccnc2)cc1 (stereo not given) | -1 | 0 | -3 | 116 | 0 | nt | nt | nt
COc1ccc2c(c1)c(=O)oc1c(C)c(OCc3cc(C(=O)O)oc3C)ccc12 | 6 | 4 | 93* | 96 | 26 | 94* | 1 | 3
NC(=O)CCC(NS(=O)(=O)c1ccc(Cl)cc1)C(=O)NCc1ccc(Cl)cc1 (stereo not given) | -1 | -2 | -9 | 98 | 7 | -13 | -16 | nt
CN(C(=O)CN1C(=O)S/C(=C\c2ccccc2)C1=O)C1CCS(=O)(=O)C1 (stereo not given) | 1 | -1 | -7 | 106 | -34 | nt | nt | nt
COc1cccc(CNC(=O)CN(C)S(=O)(=O)c2ccc3c(c2)n(C)c(=O)c(=O)n3C)c1 | 2 | -1 | -7 | 103 | 5 | -1 | 0 | nt
CC(NC(=O)CCNS(=O)(=O)c1ccccc1)c1ccccc1 (stereo not given) | -2 | -3 | 51* | 104 | -2 | -4 | -9 | nt
Fc1cc(F)c(NC(=S)N2CCOCC2)c(F)c1 | -1 | -3 | 95* | 115 | -5 | -6 | -13 | nt
